CAL PDZ FP-1 = inhibitors of human CAL PDZ peptide binding; Q9HD26; purified CAL PDZ, TMR-peptide fluorescence polarization, 1 h; inhibition, % at 20 µM; 330,000 tested, 0.02% active;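 active = highest replicate inhibition of at least 40%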;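 note: plate controls were DMSO neutral control wells for no effect and unlabeled competitor peptide control wells for full effect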
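Material: tagged CAL PDZ domain; buffer or medium: 25 mM sodium phosphate pH 7.4, 150 mM NaCl, TCEP, IgG, Thesit; compound dosing: single point, 20 µM; schedule: 1 h incubation at room temperature before polarization reading; measured by: FP readout, S and P plane fluorescence; read-out basis: percent inhibition from loss of millipolarization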
CAL PDZ FP-2 = inhibitors of human CAL PDZ peptide binding; Q9HD26; 300,000 tested, 0.92% active; inhibition, % at 24.9 µM; purified CAL PDZ, TMR-peptide fluorescence polarization, 1 h;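 active = mean inhibition of at least 30% with at least half of replicates also reaching 30%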;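 note: 0% = DMSO neutral control and 100% = excess unlabeled competitor peptide PRC23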
SR-BI uptake up = SR-BI HDL lipid transfer activation. activation, % at 12.5 µM. 320,000 tested, 0.096% active. CHO ldlA[mSR-BI] cells, DiI-HDL uptake fluorescence, 3 h; 100 = double the neutral-control signal;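 active = mean replicate activation of at least 60% and every replicate at or above 60%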;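 note: 0% = median plate neutral-control signal and 100% = twice that signal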
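Assay system: CHO ldlA[mSR-BI] cells, LDL receptor-null, SR-BI overexpressing; medium: Ham's F12 with 0.5% BSA, HEPES 25 mM, pH 7.4; also added: DiI-HDL 10 µg/mL; timing: 3 h uptake period with compound, 37 °C; signal: DiI fluorescence, bottom read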
ATG4B inh = blocks human ATG4B protease cleavage of LC3 substrate | AID 504462 | ATG4B cleavage of LC3-PLA2, NBD-HPC fluorescence, 1 h | Q9Y4P1 | inhibition, % at 8.33 µM | 340,000 tested, 0.51% active; in the data active = inhibition above about 40%
Target sequence (Q9Y4P1 whole entry, looked up): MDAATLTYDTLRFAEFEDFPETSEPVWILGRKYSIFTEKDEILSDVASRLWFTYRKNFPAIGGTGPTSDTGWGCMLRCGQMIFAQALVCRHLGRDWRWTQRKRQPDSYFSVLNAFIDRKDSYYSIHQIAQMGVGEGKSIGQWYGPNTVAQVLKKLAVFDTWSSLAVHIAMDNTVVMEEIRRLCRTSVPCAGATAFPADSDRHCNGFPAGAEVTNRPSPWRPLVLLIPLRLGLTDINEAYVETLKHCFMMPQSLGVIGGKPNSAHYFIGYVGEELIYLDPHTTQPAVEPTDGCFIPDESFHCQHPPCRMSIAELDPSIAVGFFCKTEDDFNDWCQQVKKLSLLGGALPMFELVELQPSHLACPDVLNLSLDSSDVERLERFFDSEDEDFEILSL
SR-BI DiI inh = inhibitors of mouse SR-BI mediated HDL lipid uptake | Q61009 | ldlA[mSR-BI] CHO cells, DiI-HDL uptake fluorescence, 3 h | inhibition, % at 12.5 µM | 320,000 tested, 0.96% active | AID 488896;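 active = mean replicate inhibition of at least 70% and a set share of replicates each scoring 70 or more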;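 note: 0% = median of neutral control wells and 100% = median of positive control wells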
* marks the source's active call; other numbers are inactive results; / = no result shown. Most compounds without a hit are left out; they make up all but 2.3% or so of the library.

SMILES	CAL PDZ FP-1	CAL PDZ FP-2	SR-BI uptake up	ATG4B inh	SR-BI DiI inh
COCCn1c(SCC(=O)Nc2ccc(OC)cc2)nnc1-c1ccoc1C	-2.8	6.1	/	-0.2	/
Cc1ccc(-c2onc3ccc(C(=O)/C=C/N(C)C)cc23)cc1	-16.3	-18.2	-29.5	-9.1	29.5
CCn1c(COc2ccccc2)nnc1SCC(=O)c1cccc([N+](=O)[O-])c1	-2.0	-4.9	-26.9	-2.9	26.9
N#Cc1sc2nc(-c3cccs3)cc(-c3ccc(F)cc3)c2c1N	-2.0	-0.2	-81.8	0.3	81.8*
CN(C)/C=N/C1=C(C#N)C(c2cccs2)c2ccc3ccccc3c2O1 (configuration not stated)	-1.2	-3.8	-44.8	-9.9	44.8
Cn1nc(-c2ccc(Cl)cc2)c2cc(C(=O)NCCCN3CCCC3)sc21	-7.3	-6.8	-76.4	-0.6	76.4*
COc1ccc(/C=N/NC(=O)c2ccc(Br)cc2)c(OC)c1	-2.8	-7.6	-83.2	7.0	83.2*
CN(Cc1ccncn1)C(=O)C1CCC(=O)N(Cc2cccc(C(F)(F)F)c2)C1 (configuration not stated)	-0.4	3.6	-2.9	16.4	2.9
COc1ccc(/C=C(\NC(=O)c2ccc(C)cc2)C(=O)NCCCN2CCOCC2)cc1OC	1.4	-8.0	/	-5.4	/
NS(=O)(=O)c1ccc(NC(=O)c2cc(Cl)ccc2Cl)cc1	-1.2	0.0	-7.9	-3.0	7.9
CCOc1ccc(Cl)cc1/C=N/NC(=O)c1ccccc1	-2.0	-0.7	-57.1	-2.4	57.1
O=C(Nc1cccc(S(=O)(=O)N2CCCCC2)c1)[C@@H]1CCCN1S(=O)(=O)c1ccccc1C(F)(F)F	-2.9	1.5	13.2	-1.2	-13.2
CC(=O)Nc1cccc(NC(=O)c2ccco2)c1	0.0	-1.7	-6.6	-11.1	6.6
CC(C)c1ccc(/C=N/NC(=O)c2ccc(-n3cnnn3)cc2)cc1	-2.8	-0.6	-84.3	-8.6	84.3*
COc1ccc2c(=O)c3c(=O)n(Cc4ccco4)c(-c4cc(OC)c(OC)c(OC)c4)nc3oc2c1	-5.4	/	-73.9	-1.5	73.9*
Cc1cc(C)cc(-n2ncc3c2CCCC3NC(=O)CCN2CCCC2=O)c1 (configuration not stated)	-1.7	0.6	/	-4.8	2.5
N#Cc1ccc(NC(=O)NN2CCCCCC2)cc1	-0.3	82.2*	-11.5	-18.1	11.5
COc1cc(NC(=O)C2=C(N3CCOCC3)/C(=C\c3ccc(N(C)C)cc3)CCC2)cc(OC)c1OC	-0.5	-0.4	-74.3	-3.4	74.3*
Cc1cc(C)c(S(=O)(=O)Nc2ccc(C(=O)O)cc2)cc1S(=O)(=O)Nc1ccc(C(=O)O)cc1	-0.8	-3.2	5.9	7.0	-5.9
O=C(COC(=O)C1CC2CCCC(C1)C2=O)NNC(=O)c1ccc([N+](=O)[O-])cc1 (configuration not stated)	-1.8	-1.2	23.1	1.8	-23.1
CC1CCc2c(sc3ncnc(NCCCOC(C)C)c23)C1 (configuration not stated)	-1.3	-4.9	-75.4	-13.7	75.4*
COc1ccc(C(=O)Nc2c(N)nc(SCC(=O)NCC3CCCO3)[nH]c2=O)cc1OC (configuration not stated)	-0.7	91.7*	12.8	0.5	-12.8
O=C(COC(=O)c1ccc(Cl)c(S(=O)(=O)NCc2ccccc2)c1)NCC1CCCO1 (configuration not stated)	0.1	43.8*	-27.7	-10.5	27.7
CCc1c(C)nc(SCC(=O)N2CC(C)OC(C)C2)[nH]c1=O (configuration not stated)	-1.0	4.7	9.9	-4.1	-9.9
CN(Cc1ccccc1Br)C(=O)CN1C(=O)NC2(CCCCCC2)C1=O	-0.4	39.0*	13.5	-19.6	-13.5
SMILES	CAL PDZ FP-1	CAL PDZ FP-2	SR-BI uptake up	ATG4B inh	SR-BI DiI inh
Cc1cc(NC(=O)c2cccc(S(=O)(=O)N3CCCCCC3)c2)n(-c2ccccn2)n1	0.8	-2.1	-82.3	-15.5	82.3*
Fc1ccc(C(CCNCc2cccs2)c2ccco2)cc1 (configuration not stated)	0.2	55.6*	4.2	9.4	-4.2
COc1ccc(-c2csc(NC(=O)C3CSC4(C)CCC(=O)N34)n2)cc1OC (configuration not stated)	-0.2	-1.2	-28.0	-4.7	28.0
COc1ccc(NC(=O)C(=O)Nc2cccc3cccnc23)cc1OC	-0.4	-4.0	-7.0	5.2	7.0
Cc1c(Cl)cccc1NC(=S)NCCc1ccc(S(N)(=O)=O)cc1	-1.4	-1.7	-16.6	21.6	16.6
CCOc1ccc(NC(=O)CCN2CCN(S(=O)(=O)c3ccc(F)cc3)CC2)cc1	-0.2	74.5*	17.3	-5.4	-17.3
CCOc1ccc2nc(N(CCN(CC)CC)C(=O)/C=C/c3cccs3)sc2c1	-1.2	31.0*	-30.5	-0.5	30.5
Cn1c(=O)cc(OCC(=O)NCCCN2CCN(Cc3ccccc3)CC2)c2ccccc21	-0.2	38.9*	-3.0	0.2	3.0
COC(=O)c1ccc(N2CCN(C)CC2)c(NC(=O)COc2cccc(C)c2)c1	-2.8	-1.9	/	-0.3	/
O=Nc1c(-c2c(O)[nH]c3cc(Br)ccc23)[nH]c2ccccc12	0.7	2.3	-118.1	27.3	118.2*
O=C1NC2(CCCCCC2)C(=O)N1Cc1ccccc1Br	-0.5	48.0*	8.7	5.5	-8.7
CN(C)S(=O)(=O)c1ccc(C(=O)NCc2nnc(SCC(=O)N3CCCC3)o2)cc1	-0.9	/	15.7	1.9	-15.8
Cc1cc(C)cc(NC(=O)C2CCN(C(=O)[C@@H]3Cc4ccccc4CN3)CC2)c1	-1.4	41.8*	0.9	0.5	-0.9
CC(=O)c1cccc(S(=O)(=O)NCCC(=O)O)c1	-0.7	/	9.7	-0.2	-9.7
Cc1c(/C=N/N=C2\CCC3C4CCc5cc(O)ccc5C4CCC23C)cnn1C (configuration not stated)	-0.9	-0.3	-25.1	-13.4	25.1
NC(=O)C1CC2(C1)CC(C(N)=O)C2 (configuration not stated)	/	/	/	-14.5	/
O=C1C(Cl)=C(N2CCC(C(=O)O)CC2)C(=O)c2ccccc21	-1.1	4.9	/	-5.5	/
O=C(O)c1cc(O)c2c(c1)[C@@H]([C@H]1c3cc(C(=O)O)cc(O)c3C(=O)c3c(O[C@@H]4O[C@H](CO)[C@@H](O)[C@H](O)[C@H]4O)cccc31)c1cccc(OC3O[C@H](CO)[C@@H](O)[C@H](O)[C@H]3O)c1C2=O (some centres not stated)	12.6	37.4*	0.2	3.6	-0.2
Cc1c(C(=O)N2CCCCC2)c(S(=O)(=O)NCCc2ccc(S(N)(=O)=O)cc2)c(C)n1C	-1.5	-2.2	22.8	-1.2	-22.8
Cc1cccc(C(=O)Nc2ccc(C(=O)/C=C/c3ccncc3)cc2)c1	43.0*	-3.8	-38.7	-5.2	38.7
O=[N+]([O-])c1ccc2nc(-c3ccc(Cl)cc3)n(OCc3ccccc3)c2c1	0.1	-2.3	-80.7	5.5	80.7*
c1cc2c(cc1Cn1cnnn1)OCO2	-1.6	62.4*	-13.9	-11.7	13.9
Cc1cccc(C(=O)NCc2nnc(SCC(=O)NC(C)c3ccccc3)n2C)c1 (configuration not stated)	0.2	-2.4	9.2	-13.7	-9.2
